# Calls of active or inactive are those of the source. The calls are words filed in the database; no cut-off is given here.
# How the values were obtained:
# Mus musculus [1] = assay: Inhibition of iron-dextran conjugate-induced Smad-1 phosphorylation in C57BL/6 mouse at 23 ug/g, iv after 1 hr; assay type: functional, organism-based
# Mus musculus [2] = assay: Inhibition of iron-dextran conjugate-induced Smad-5 phosphorylation in C57BL/6 mouse at 23 ug/g, iv after 1 hr; assay type: functional, organism-based
# Mus musculus [3] = assay: Increase in serum iron concentration in C57BL/6 mouse at 10 mg/kg, iv after 24 hrs; assay type: functional
# Mus musculus [4] = species on record: Mus musculus; assay: Inhibition of BMPR1-mediated Smad-5 phosphorylation in BMP4-stimulated mouse PASMC at 100 to 200 ng/ml treated 30 mins before BMP4 challenge measured after 30 mins by immunoblot analysis
# In short: (§1)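 Mouse PASMCs were held 24 h in RPMI with 0.5% FCS. They were preincubated 30 min with test agent, noggin or vehicle, then exposed to recombinant BMP4 for 30 min. SDS lysates were immunoblotted for phospho-SMAD1/5/8 and bands quantified by phosphorimager. Dose-dependence was fitted as a Hill plot.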
# Mus musculus [5] = species on record: Mus musculus; assay: Inhibition of BMPR1-mediated Smad-8 phosphorylation in BMP4-stimulated mouse PASMC at 100 to 200 ng/ml treated 30 mins before BMP4 challenge measured after 30 mins by immunoblot analysis; in short: as §1
# Mus musculus [6] = species on record: Mus musculus; assay: Inhibition of BMPR1-mediated Smad-1 phosphorylation in BMP4-stimulated mouse PASMC at 4 uM treated 30 mins before BMP4 challenge measured after 30 mins by immunoblot analysis
# In short: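 PASMCs (wild-type or BMPR-II–deficient) were kept 24 h in RPMI with 0.5% FCS, preincubated 30 min with compound or vehicle, then stimulated 30 min with recombinant BMP (10 ng ml−1). Extracts in SDS-lysis buffer were immunoblotted for phospho-SMAD1/5/8, with total SMAD1 and α-tubulin as loading controls. Bands were quantitated by phosphorimager.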
# Mus musculus [7] = species on record: Mus musculus; assay: Inhibition of BMPR1-mediated Smad-1 phosphorylation in BMP7-stimulated mouse PASMC at 4 uM treated 30 mins before BMP7 challenge measured after 30 mins by immunoblot analysis
# In short: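 Wild-type mouse PASMCs were kept in RPMI with 0.5% FCS for 24 h. They were preincubated with compound or vehicle for 30 min, then stimulated for 30 min with recombinant BMP2, BMP4, BMP6 or BMP7 at 10 ng ml−1. Lysates in SDS buffer were immunoblotted with anti-phospho-SMAD1/5/8. Total SMAD1 and α-tubulin served as loading controls, and bands were quantified by phosphorimager.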
# Mus musculus [8] = species on record: Mus musculus; assay: Inhibition of BMPR1-mediated Smad-8 phosphorylation in BMP2-stimulated mouse BMPR2 deficient PASMC at 4 uM treated 30 mins before BMP2 measured after 30 mins by immunoblot analysis
# Mus musculus [9] = species on record: Mus musculus; assay: Inhibition of ALK2-mediated Id1 promoter activity in BMPR2 deficient mouse PASMC at 10 uM by immunoblot analysis
# In short: (§2)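 BMPR-II–deficient mouse PASMCs at 50% confluence co-transfected with Id1 promoter firefly luciferase (BRE-Luc, 0.3 µg), caALK2, caALK3 or caALK6 (0.6 µg), and pRL-TK Renilla (0.2 µg). Compound (4–10 µM) or vehicle added 1 h after transfection. Activity read as firefly/Renilla ratio by dual luciferase assay; n = 3, mean ± s.d.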
# Mus musculus [10] = species on record: Mus musculus; assay: Inhibition of ALK3-mediated Id1 promoter activity in BMPR2 deficient mouse PASMC at 10 uM by immunoblot analysis; in short: as §2
# C2C12 [11] = assay: Cytotoxicity against mouse C2C12 cells at 4 uM by Cell Titer Glo assay; assay type: cell-based; conditions: c2c12, 4 µM
# In short: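 C2C12 cells seeded at 2,000 cells/well in DMEM with 2% FBS and treated in quadruplicate with BMP ligands plus compound or vehicle. Viability measured by Cell-titer Glo after 5 d culture, using replicate wells treated identically to those for alkaline phosphatase.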
# C2C12 [12] = assay: Inhibition of BMPR1-mediated osteoblast differentiation in BMP6-stimulated mouse C2C12 cells assessed as decrease in alkaline phosphatase level at 4 uM by spectrophotometry; assay type: cell-based
# In short: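 C2C12 cells were seeded at 2,000 per well in DMEM with 2% FBS and treated in quadruplicate with BMP4 or BMP6 plus compound or vehicle. After 5 d, cells were lysed in TBS with 1% Triton X-100. Lysates were incubated 1 h with p-nitrophenylphosphate and alkaline phosphatase was read as absorbance at 405 nm. Cell count was measured by CyQuant in parallel wells.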
# Danio rerio [13] = species on record: Danio rerio; assay: Inhibition of BMPR1 in zebrafish assessed as penetrance of normal embryonic axis dorsalization at 10 uM treated at 2 to 6 hrs post-fertilization measured at 48 hrs; parameters: scale not given: the % may be the effect or the level left
# Danio rerio [14] = species on record: Danio rerio; assay: Inhibition of BMPR1 in zebrafish assessed as penetrance of normal embryonic axis dorsalization at 10 uM treated at 2 to 8 hrs post-fertilization measured at 48 hrs; parameters: scale not given: the % may be the effect or the level left
# Danio rerio [15] = species on record: Danio rerio; assay: Inhibition of BMPR1 in zebrafish assessed as penetrance of moderate embryonic axis dorsalization at 10 uM treated at 4 to 8 hrs post-fertilization measured at 48 hrs; parameters: scale not given: the % may be the effect or the level left
# In short: (§3)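 Compound added at the stated times and concentrations. Gross morphology scored visually at up to 48 h.p.f. for dorsalization of the embryonic axis.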
# Danio rerio [16] = species on record: Danio rerio; assay: Inhibition of BMPR1 in zebrafish assessed as severity of embryonic axis dorsalization at 10 uM treated at 4 to 8 hrs post-fertilization measured at 48 hrs; parameters: scale not given: the % may be the effect or the level left
# Danio rerio [17] = species on record: Danio rerio; assay: Inhibition of BMPR1 in zebrafish assessed as severity of embryonic axis dorsalization at 10 uM treated at 6 to 8 hrs post-fertilization measured at 48 hrs; parameters: scale not given: the % may be the effect or the level left
# Danio rerio [18] = species on record: Danio rerio; assay: Inhibition of BMPR1 in zebrafish assessed as penetrance of mild embryonic axis dorsalization at 0.5 uM treated at 3 hrs post-fertilization measured at 48 hrs; parameters: scale not given: the % may be the effect or the level left; in short: as §3
# Danio rerio [19] = species on record: Danio rerio; assay: Inhibition of BMPR1 in zebrafish assessed as penetrance of moderate embryonic axis dorsalization at 0.5 uM treated at 3 hrs post-fertilization measured at 48 hrs; parameters: scale not given: the % may be the effect or the level left; in short: as §3
# Danio rerio [20] = species on record: Danio rerio; assay: Inhibition of BMPR1 in zebrafish assessed as penetrance of normal embryonic axis dorsalization at 2 uM treated at 3 hrs post-fertilization measured at 48 hrs; parameters: scale not given: the % may be the effect or the level left
# Danio rerio [21] = species on record: Danio rerio; assay: Inhibition of BMPR1 in zebrafish assessed as penetrance of moderate embryonic axis dorsalization at 2 uM treated at 3 hrs post-fertilization measured at 48 hrs; parameters: scale not given: the % may be the effect or the level left
# Danio rerio [22] = species on record: Danio rerio; assay: Inhibition of BMPR1 in zebrafish assessed as penetrance of moderate embryonic axis dorsalization at 5 uM treated at 3 hrs post-fertilization measured at 48 hrs; parameters: scale not given: the % may be the effect or the level left
# Danio rerio [23] = species on record: Danio rerio; assay: Inhibition of BMPR1 in zebrafish assessed as severity of embryonic axis dorsalization at 7.5 uM treated at 3 hrs post-fertilization measured at 48 hrs; parameters: scale not given: the % may be the effect or the level left
# Danio rerio [24] = species on record: Danio rerio; assay: Inhibition of BMPR1 in zebrafish assessed as penetrance of moderate embryonic axis dorsalization at 10 uM treated at 3 hrs post-fertilization measured at 48 hrs; parameters: scale not given: the % may be the effect or the level left; in short: as §3
# Danio rerio [25] = species on record: Danio rerio; assay: Toxicity in zebrafish assessed as mortality at 0.2 to 10 uM; assay type: organism-based; conditions: in vivo
# Danio rerio [26] = species on record: Danio rerio; assay: Inhibition of AMPK in zebrafish assessed as embryonic axis dorsalization at 10 uM treated at 3 hrs post-fertilization measured at 48 hrs; parameters: scale not given: the % may be the effect or the level left
# Danio rerio [27] = species on record: Danio rerio; assay: Inhibition of BMPR1 in zebrafish assessed as penetrance of normal embryonic axis dorsalization at 10 uM treated at 2 to 4 hrs post-fertilization measured at 48 hrs; parameters: scale not given: the % may be the effect or the level left
compound,measurement,setting,value
c1cc(-c2cnn3cc(-c4ccc(OCCN5CCCCC5)cc4)cnc23)ccn1 [DORSOMORPHIN],inhibition,Mus musculus [1],Active
same,inhibition,Mus musculus [2],Active
same,Activity,Mus musculus [3],60%
same,inhibition,Mus musculus [4],Active
same,inhibition,Mus musculus [5],Active
same,inhibition,Mus musculus [6],Active
same,inhibition,Mus musculus [7],Active
same,inhibition,Mus musculus [8],Active
same,inhibition,Mus musculus [9],Dose-dependent effect
same,inhibition,Mus musculus [10],Dose-dependent effect
same,Activity,C2C12 [11],Non-toxic
same,inhibition,C2C12 [12],Active
same,Activity,Danio rerio [13],0%
same,Activity,Danio rerio [14],0%
same,Activity,Danio rerio [15],35%
same,Activity,Danio rerio [16],0%
same,Activity,Danio rerio [17],0%
same,Activity,Danio rerio [18],0%
same,Activity,Danio rerio [19],0%
same,Activity,Danio rerio [20],100%
same,Activity,Danio rerio [21],0%
same,Activity,Danio rerio [22],0%
same,Activity,Danio rerio [23],100%
same,Activity,Danio rerio [24],98%
same,Activity,Danio rerio [25],Non-toxic
same,Activity,Danio rerio [26],100%
same,Activity,Danio rerio [27],0%

# Source: ChEMBL document CHEMBL1212693, “Dorsomorphin inhibits BMP signals required for embryogenesis and iron metabolism” (Nat Chem Biol, 2008)
